Data taken from ChEMBL document CHEMBL4261552, “4-Hydroxy-N-[3,5-bis(trifluoromethyl)phenyl]-1,2,5-thiadiazole-3-carboxamide: a novel inhibitor of the canonical NF-κB cascade” (Medchemcomm, 2017).

Legend:
[1] = tested on: MDA-MB-231; test: Antiproliferative activity against human MDA-MB-231 cells assessed as DNA content after 72 hrs by Hoechst 33258 staining based fluorescence assay; assay type: functional, cell-based; details: MDA-MB-231, 72 h
Method in brief: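 MDA-MB-231 cells (5 x 10³/well) grown in DMEM with 10% FBS and exposed to 0.001 - 200 µM compound or DMSO vehicle for 72 h. Cells were washed with PBS and lysed in 0.02% SDS in SSC buffer for 1 h at 37 °C. Hoechst 33258 (1 µg/mL) was then added and fluorescence read at ex 355/em 460 nm. IC50 taken by nonlinear regression; mean ± SD of three independent experiments.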

[2] = tested on: MDA-MB-231; test: Inhibition of constitutively activated canonical NF-kB signaling pathway in human MDA-MB-231 cells assessed as residual activity at 10 uM after 24 hrs by luciferase reporter gene assay relative to control; assay type: cell-based
Method in brief: (§1)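 MDA-MB-231 cells (constitutive NF-κB) nucleofected with 3 µg of NF-κB-RE firefly luciferase plus TK-Renilla plasmids (10:1), then cultured 24 h. Compound added for a further 6 h or 24 h, without stimulus. Firefly/Renilla ratio expressed as % of DMSO-treated control; mean ± SD of three independent experiments.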

[3] = tested on: MDA-MB-231; test: Cytotoxicity against human MDA-MB-231 cells after 72 hrs by CellTox green assay; assay type: cell-based; details: MDA-MB-231, 72 h
Method in brief: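 MDA-MB-231 cells (5×10^3/well) exposed to 0.001 - 100 µM compound or DMSO vehicle for 72 h. Membrane-integrity loss read by CellTox green fluorescence. IC50 taken by nonlinear regression; mean ± SD of three independent experiments.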

[4] = molecular target: T1, Inhibitor of nuclear factor kappa-B kinase subunit beta (Homo sapiens, UniProt O14920); test: Inhibition of IKK-beta in human Jurkat cells assessed as reduction in TNFalpha-stimulated IkBalpha degradation preincubated for 60 mins followed by TNFalpha stimulation for 20 mins by immunoblot analysis; assay type: cell-based
T1 sequence (O14920 whole entry): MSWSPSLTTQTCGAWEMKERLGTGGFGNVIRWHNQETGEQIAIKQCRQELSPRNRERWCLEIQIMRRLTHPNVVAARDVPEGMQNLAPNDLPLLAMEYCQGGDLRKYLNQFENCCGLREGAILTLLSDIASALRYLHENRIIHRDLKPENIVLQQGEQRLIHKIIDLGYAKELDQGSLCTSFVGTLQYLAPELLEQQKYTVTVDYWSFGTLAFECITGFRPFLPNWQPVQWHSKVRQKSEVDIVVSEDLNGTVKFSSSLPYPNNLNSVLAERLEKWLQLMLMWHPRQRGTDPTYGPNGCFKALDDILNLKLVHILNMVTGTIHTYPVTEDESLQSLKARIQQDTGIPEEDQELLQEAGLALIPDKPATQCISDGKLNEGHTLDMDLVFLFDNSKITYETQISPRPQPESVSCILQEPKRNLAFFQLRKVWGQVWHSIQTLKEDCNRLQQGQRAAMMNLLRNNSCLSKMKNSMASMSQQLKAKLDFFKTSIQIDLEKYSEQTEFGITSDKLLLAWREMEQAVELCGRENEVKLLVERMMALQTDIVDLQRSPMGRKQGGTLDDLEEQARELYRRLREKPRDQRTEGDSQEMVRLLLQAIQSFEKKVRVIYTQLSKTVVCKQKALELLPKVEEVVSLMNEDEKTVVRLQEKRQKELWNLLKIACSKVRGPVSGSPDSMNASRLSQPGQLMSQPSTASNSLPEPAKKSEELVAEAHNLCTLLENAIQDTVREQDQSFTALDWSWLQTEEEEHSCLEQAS

[5] = molecular target: T2, Inhibitor of nuclear factor kappa-B kinase subunit epsilon (Homo sapiens, UniProt Q14164); test: Inhibition of human IKKepsilon using ERLLDDRHDSGLDSMKDEE as substrate after 60 mins in presence of ATP by ADP-Glo kinase assay
T2 sequence (Q14164 whole entry): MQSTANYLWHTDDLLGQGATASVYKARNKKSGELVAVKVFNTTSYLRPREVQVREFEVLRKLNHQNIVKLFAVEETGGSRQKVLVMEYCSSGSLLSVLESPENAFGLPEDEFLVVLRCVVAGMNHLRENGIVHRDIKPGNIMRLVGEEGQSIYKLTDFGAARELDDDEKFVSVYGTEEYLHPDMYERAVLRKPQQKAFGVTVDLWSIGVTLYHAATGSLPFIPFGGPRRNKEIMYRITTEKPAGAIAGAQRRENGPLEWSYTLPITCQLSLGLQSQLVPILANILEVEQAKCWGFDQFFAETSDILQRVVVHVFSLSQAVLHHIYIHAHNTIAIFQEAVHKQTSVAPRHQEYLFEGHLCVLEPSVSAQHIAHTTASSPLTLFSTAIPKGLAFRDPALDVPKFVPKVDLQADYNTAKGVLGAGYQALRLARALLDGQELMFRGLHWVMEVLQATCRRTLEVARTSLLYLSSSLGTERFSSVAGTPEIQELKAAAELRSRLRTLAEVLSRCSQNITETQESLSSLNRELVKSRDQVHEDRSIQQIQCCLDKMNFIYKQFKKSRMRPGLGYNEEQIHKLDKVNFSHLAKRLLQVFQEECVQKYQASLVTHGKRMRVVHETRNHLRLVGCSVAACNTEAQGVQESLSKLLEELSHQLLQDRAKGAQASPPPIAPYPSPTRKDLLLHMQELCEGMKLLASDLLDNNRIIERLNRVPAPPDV

[6] = molecular target: T3, Inhibitor of nuclear factor kappa-B kinase subunit alpha (Homo sapiens, UniProt O15111); test: Inhibition of human IKKalpha using ERLLDDRHDSGLDSMKDEE as substrate after 60 mins in presence of ATP by ADP-Glo kinase assay
T3 sequence (O15111 whole entry): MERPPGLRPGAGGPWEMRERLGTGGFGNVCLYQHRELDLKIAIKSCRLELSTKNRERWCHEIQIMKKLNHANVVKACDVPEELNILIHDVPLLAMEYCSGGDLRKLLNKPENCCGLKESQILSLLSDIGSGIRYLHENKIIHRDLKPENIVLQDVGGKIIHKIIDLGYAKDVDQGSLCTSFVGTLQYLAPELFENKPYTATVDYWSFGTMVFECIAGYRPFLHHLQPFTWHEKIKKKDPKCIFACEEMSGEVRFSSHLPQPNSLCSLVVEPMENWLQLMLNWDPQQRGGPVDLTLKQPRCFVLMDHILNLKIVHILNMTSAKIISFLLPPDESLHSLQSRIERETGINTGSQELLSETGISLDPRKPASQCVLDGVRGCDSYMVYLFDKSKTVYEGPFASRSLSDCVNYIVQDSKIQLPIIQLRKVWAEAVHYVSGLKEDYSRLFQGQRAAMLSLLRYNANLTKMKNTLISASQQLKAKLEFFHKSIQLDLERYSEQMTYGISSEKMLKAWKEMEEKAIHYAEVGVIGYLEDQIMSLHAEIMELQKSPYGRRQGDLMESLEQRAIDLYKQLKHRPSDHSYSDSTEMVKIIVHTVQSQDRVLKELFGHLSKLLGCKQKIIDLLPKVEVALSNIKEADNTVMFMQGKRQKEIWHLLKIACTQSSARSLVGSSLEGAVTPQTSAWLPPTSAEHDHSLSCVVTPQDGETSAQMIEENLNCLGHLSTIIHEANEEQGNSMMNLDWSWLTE

[7] = tested on: MDA-MB-231; test: Inhibition of constitutively activated canonical NF-kB signaling pathway in human MDA-MB-231 cells assessed as residual activity at 10 uM after 6 hrs by luciferase reporter gene assay relative to control; assay type: cell-based; method in brief: as §1
[8] = tested on: Jurkat; test: Inhibition of TNFalpha-activated canonical NF-kB signaling pathway in human Jurkat cells assessed as residual activity at 1 uM after 6 hrs by luciferase reporter gene assay relative to control; assay type: cell-based
Method in brief: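 Jurkat cells nucleofected with 3 µg of NF-κB-RE firefly luciferase and TK-Renilla plasmids (10:1), then cultured 24 h at 37 °C. Compound added for a further 6 h, with TNFα in the last 20 min. Firefly luminescence normalized to Renilla and expressed as % of DMSO+TNFα control; mean ± SD of three experiments.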

[9] = molecular target: T1, Inhibitor of nuclear factor kappa-B kinase subunit beta; test: Inhibition of human IKKbeta using ERLLDDRHDSGLDSMKDEE as substrate after 60 mins in presence of ATP by ADP-Glo kinase assay
[10] = molecular target: T4, Mitogen-activated protein kinase kinase kinase 14 (Homo sapiens, UniProt Q99558); test: Inhibition of human NIK using AKDVDQGSLCTSFVGTLQY as substrate after 60 mins in presence of ATP by ADP-Glo kinase assay
Target sequence in this assay (Q99558 whole entry): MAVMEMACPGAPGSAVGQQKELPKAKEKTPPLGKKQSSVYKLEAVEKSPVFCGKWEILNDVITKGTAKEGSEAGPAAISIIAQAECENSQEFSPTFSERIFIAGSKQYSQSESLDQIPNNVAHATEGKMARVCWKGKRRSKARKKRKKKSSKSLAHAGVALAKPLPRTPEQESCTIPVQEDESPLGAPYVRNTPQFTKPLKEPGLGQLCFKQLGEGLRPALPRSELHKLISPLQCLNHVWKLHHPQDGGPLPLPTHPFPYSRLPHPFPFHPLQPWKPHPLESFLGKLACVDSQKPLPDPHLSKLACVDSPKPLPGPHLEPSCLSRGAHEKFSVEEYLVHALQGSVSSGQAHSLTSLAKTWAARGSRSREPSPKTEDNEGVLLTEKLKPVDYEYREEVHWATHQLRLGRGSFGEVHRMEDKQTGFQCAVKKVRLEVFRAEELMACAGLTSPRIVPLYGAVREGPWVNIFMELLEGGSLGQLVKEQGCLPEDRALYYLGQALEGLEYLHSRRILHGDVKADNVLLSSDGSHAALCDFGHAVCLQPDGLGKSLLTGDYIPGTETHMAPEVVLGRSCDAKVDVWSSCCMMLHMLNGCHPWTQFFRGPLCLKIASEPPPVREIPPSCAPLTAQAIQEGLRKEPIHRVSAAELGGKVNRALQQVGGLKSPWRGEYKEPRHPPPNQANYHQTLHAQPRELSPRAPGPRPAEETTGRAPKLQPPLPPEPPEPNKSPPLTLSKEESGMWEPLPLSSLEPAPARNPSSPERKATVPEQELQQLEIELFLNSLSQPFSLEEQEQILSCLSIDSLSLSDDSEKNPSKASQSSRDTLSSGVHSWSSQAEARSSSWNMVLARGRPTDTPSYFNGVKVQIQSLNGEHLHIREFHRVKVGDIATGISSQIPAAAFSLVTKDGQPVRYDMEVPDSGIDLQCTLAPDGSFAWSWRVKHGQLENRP

[11] = molecular target: T5, Inhibitor of nuclear factor kappa-B kinase subunit beta (Homo sapiens) (UniProt O14920); test: Inhibition of human IKKbeta at 100 uM using ERLLDDRHDSGLDSMKDEE as substrate after 60 mins in presence of ATP by ADP-Glo kinase assay relative to control
T5 sequence (whole entry): T1 sequence (O14920 whole entry)

[12] = molecular target: T6, Inhibitor of nuclear factor kappa-B kinase subunit epsilon (Homo sapiens) (UniProt Q14164); test: Inhibition of human IKKepsilon at 100 uM using ERLLDDRHDSGLDSMKDEE as substrate after 60 mins in presence of ATP by ADP-Glo kinase assay relative to control
T6 sequence (whole entry): T2 sequence (Q14164 whole entry)

[13] = molecular target: T7, Inhibitor of nuclear factor kappa-B kinase subunit alpha (Homo sapiens) (UniProt O15111); test: Inhibition of human IKKalpha at 100 uM using ERLLDDRHDSGLDSMKDEE as substrate after 60 mins in presence of ATP by ADP-Glo kinase assay relative to control
T7 sequence (whole entry): T3 sequence (O15111 whole entry)

[14] = molecular target: T4, Mitogen-activated protein kinase kinase kinase 14; test: Inhibition of human NIK at 100 uM using AKDVDQGSLCTSFVGTLQY as substrate after 60 mins in presence of ATP by ADP-Glo kinase assay relative to control
Target sequence in this assay (Q99558 whole entry, looked up): as the sequence (Q99558 whole entry) above

Row | SMILES | IC50 [1] [nM] | Activity [2] [%] | IC50 [3] [µM] | IC50 [4] [µM] | IC50 [5] [µM] | IC50 [6] [µM] | Activity [7] [%] | Activity [8] [%] | IC50 [9] [µM] | IC50 [10] [µM] | inhibition [11] [%] | inhibition [12] [%] | inhibition [13] [%] | inhibition [14] [%]
1 | O=C(Nc1cc(Cl)cc2c1[nH]c1cnccc12)c1cccnc1 | 900 | 8.67 | > 100 | 0.186 | > 100 | > 100 | 19.5 | 38.1 | 0.087 | > 100 |  |  |  | 
2 | Cn1nc(O)c(C(=O)Nc2cc(C(F)(F)F)cc(C(F)(F)F)c2)n1 |  |  |  | > 100 | > 100 | > 100 |  |  | > 100 | > 100 | 5.19 | 6.92 | 46.9 | 9.1
3 | COc1nsnc1C(=O)Nc1cc(C(F)(F)F)cc(C(F)(F)F)c1 |  |  |  | > 100 | > 100 | > 100 |  |  | > 100 | > 100 | 8.51 | 21.9 | 24.1 | -1.9
4 | O=C(Nc1cccc(C(F)(F)F)c1)c1nonc1O |  |  |  | 1.72 | > 100 | > 100 |  |  | > 100 | > 100 | 2.06 | 32.1 | -2.5 | 11.8
5 | O=C(Nc1cc(C(F)(F)F)cc(C(F)(F)F)c1)c1n[nH]nc1O |  |  |  | > 100 | > 100 | > 100 |  |  | > 100 | > 100 | 5.14 | 15.3 | 24.5 | -9.5
6 | O=C(Nc1cccc(C(F)(F)F)c1)c1nsnc1O |  |  |  | > 100 | > 100 | 35.5 |  |  | > 100 | > 100 | -0.94 | 25.8 |  | -1.1
7 | Cc1c(C(=O)Nc2cc(C(F)(F)F)cc(C(F)(F)F)c2)c(O)nn1C |  |  |  | 1.32 | > 100 | > 100 |  |  | > 100 | > 100 | 13.9 | 14.2 | 13.2 | 24.1
8 | Cn1nnc(O)c1C(=O)Nc1cc(C(F)(F)F)cc(C(F)(F)F)c1 |  |  |  | > 100 | 58.5 | > 100 |  |  | > 100 | > 100 | 11.2 |  | 13.1 | 12.1
9 | Cn1cc(C(=O)Nc2cc(C(F)(F)F)cc(C(F)(F)F)c2)c(O)n1 |  |  |  | 25.9 | > 100 | > 100 |  |  | > 100 | > 100 | 12.7 | 17.2 | 12.1 | 7.23
10 | Nc1nonc1C(=O)Nc1cc(C(F)(F)F)cc(C(F)(F)F)c1 |  |  |  | > 100 | 44.8 | > 100 |  |  | > 100 | > 100 | 31.6 |  | 29.3 | -9.2
11 | O=C(Nc1cc(C(F)(F)F)cc(C(F)(F)F)c1)c1nonc1O |  |  |  | 6.93 | 58.5 | > 100 |  |  | > 100 | > 100 | 12.2 |  | 18.6 | 19.3
